# Laboratory results as given in ChEMBL document CHEMBL4371044, “Celastrol Promotes Weight Loss in Diet-Induced Obesity by Inhibiting the Protein Tyrosine Phosphatases PTP1B and TCPTP in the Hypothalamus” (J Med Chem, 2018).
# Calls of active or inactive are those of the source. The rule behind the calls is not given here.
# Tests used:
# Mus musculus = experiment: Antiobesity activity in high fat diet-induced obese Ptpn1fl/fl/Ptpn2fl/fl null C57BL/6 mouse assessed as reduction in body weight at 100 ug/kg, ip for 10 consecutive days; assay type: functional, organism-based
# Method in brief: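 Male Ptpn1fl/fl, Ptpn2fl/fl or double-floxed mice: chow 8 weeks, then high-fat diet (45% energy from fat) 12 weeks. Bilateral intra-ARC stereotaxic injection of rAAV-CMV-Cre-GFP or rAAV-CMV-GFP, 100 nL/side. After 2 weeks recovery, vehicle or 100 μg/kg ip daily at 6 pm for 10 days; body weight tracked; two-way repeated-measures ANOVA with Tukey test; means ± SEM.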
# [1] = target: T1, Tyrosine-protein phosphatase non-receptor type 1 (Homo sapiens, UniProt P18031); experiment: Inhibition of human N-terminal His6-tagged PTP1B catalytic domain (1 to 393 residues) expressed in Escherichia coli strain Rosetta2 (DE3) using DiFMUP as substrate preincubated for 10 mins followed by substrate addition and measured after 10 mins by fluorescence assay
# T1 sequence (P18031 whole entry): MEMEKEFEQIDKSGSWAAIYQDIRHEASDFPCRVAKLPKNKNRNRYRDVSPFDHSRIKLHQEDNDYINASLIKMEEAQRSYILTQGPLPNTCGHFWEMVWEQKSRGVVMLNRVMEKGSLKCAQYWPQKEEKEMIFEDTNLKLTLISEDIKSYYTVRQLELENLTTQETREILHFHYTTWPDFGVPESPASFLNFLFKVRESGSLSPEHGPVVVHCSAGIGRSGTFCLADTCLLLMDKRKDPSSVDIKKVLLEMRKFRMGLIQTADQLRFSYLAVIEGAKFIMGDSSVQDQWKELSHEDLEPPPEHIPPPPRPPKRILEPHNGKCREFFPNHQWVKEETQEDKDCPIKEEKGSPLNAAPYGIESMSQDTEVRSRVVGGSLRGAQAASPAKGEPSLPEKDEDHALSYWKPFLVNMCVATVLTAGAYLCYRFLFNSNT
# Method in brief: (§1)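 Tag-cleaved, SEC-purified enzyme at 1 nM, preincubated 10 min with compound at 15 concentrations from 0–500 μM (5% DMSO final) in 25 mM Bis-Tris propane pH 7.5, 50 mM NaCl, 2 mM EDTA. DiFMUP added at each construct's Km (10, 7, 10, 9 μM for PTP1B1−298, PTP1B1−393, TCPTP1−296, TCPTP1−336). Read ex 358/em 455 nm continuously 10 min at 37 °C; triplicate; log(inhibitor)-response fit.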
# [2] = target: T2, Tyrosine-protein phosphatase non-receptor type 2 (Homo sapiens, UniProt P17706); experiment: (§2) Inhibition of human N-terminal His6-tagged TCPTP catalytic domain (1 to 336 residues) expressed in Escherichia coli strain Rosetta2 (DE3) using DiFMUP as substrate preincubated for 10 mins followed by substrate addition and measured after 10 mins by fluorescence assay; method in brief: as §1
# T2 sequence (P17706 whole entry): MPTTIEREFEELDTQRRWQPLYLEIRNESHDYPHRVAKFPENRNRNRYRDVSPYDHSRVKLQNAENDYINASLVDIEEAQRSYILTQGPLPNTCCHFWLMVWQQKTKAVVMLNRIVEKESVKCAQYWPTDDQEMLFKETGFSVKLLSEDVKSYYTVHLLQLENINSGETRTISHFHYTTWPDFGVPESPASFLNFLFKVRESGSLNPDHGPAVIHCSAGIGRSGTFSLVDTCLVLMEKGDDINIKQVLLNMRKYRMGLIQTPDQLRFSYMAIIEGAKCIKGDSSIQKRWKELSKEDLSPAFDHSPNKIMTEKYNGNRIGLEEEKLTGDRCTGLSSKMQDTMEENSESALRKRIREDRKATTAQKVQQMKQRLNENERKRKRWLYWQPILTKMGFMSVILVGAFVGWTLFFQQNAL
# [3] = target: T3, Tyrosine-protein phosphatase non-receptor type 2 (Homo sapiens) (UniProt P17706); experiment: as §2, with “Non competitive inhibition” for “Inhibition”, “assay Michaelis-Menten plot analysis” for “assay”
# T3 sequence (whole entry): T2 sequence (P17706 whole entry)
# [4] = target: T4, Tyrosine-protein phosphatase non-receptor type 1 (Homo sapiens) (UniProt P18031); experiment: Binding affinity to human N-terminal His6-tagged PTP1B catalytic domain (1 to 298 residues) expressed in Escherichia coli strain Rosetta2 (DE3) assessed as association half life using DiFMUP as substrate preincubated for 10 mins followed by substrate addition measured for 10 mins fluorescence assay
# T4 sequence (whole entry): T1 sequence (P18031 whole entry)
structure (smiles),measurement,setting,value
CC1=C(O)C(=O)C=C2C1=CC=C1[C@@]2(C)CC[C@@]2(C)[C@@H]3C[C@](C)(C(=O)O)CC[C@]3(C)CC[C@]12C [CELASTROL],Activity,Mus musculus,Active
same,IC50,[1],2.1 µM
same,IC50,[2],18.8 µM
same,inhibition,[3],Active
same,T1/2,[4],31.9 min
